KLK5 inh – blocks human kallikrein 5 protease activity; recombinant hK5, fluorogenic AMC substrate cleavage; inhibition, % at 5 µM; 210,000 compounds, 0.59% hits; AID 873;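 active = inhibition of 40% or more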
FXIIa inh 1536 – inhibitors of human coagulation factor XIIa | P00748 | purified FXIIa, Boc-QGR-AMC fluorogenic substrate, 2 h | inhibition, % at 5 µM | 220,000 compounds, 0.3% hits | AID 800; in the data active = inhibition above about 40%
Thrombin inh – thrombin (human) inhibition; alpha-thrombin, Boc-VPR-AMC fluorogenic substrate cleavage; inhibition, % at 5 µM; 220,000 compounds, 0.26% hits; AID 1046;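 active = inhibition at or above 40%; inactive = inhibition below 40%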
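signal = AMC fluorescence, 355/460 nm | material = human alpha-thrombin enzyme | control set = enzyme without compound as high, wells lacking enzyme as low | times = reaction at room temperature | read-out basis = percent inhibition scaled between no-compound controls and no-enzyme blanks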
FXIa inh 1536 – blocks human coagulation factor XIa protease activity | P03951 | purified FXIa, Boc-Glu-Ala-Arg-AMC fluorogenic substrate | inhibition, % at 5 µM | 220,000 compounds, 0.14% hits | AID 798;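 active = inhibition of at least 40%; inactive = inhibition below 40%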;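 also: fluorescence of freed AMC excited at 355 nm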
m-calpain inh – inhibitors of pig calpain II; purified calpain II, fluorogenic peptide substrate, 30 min; inhibition, % at 16 µM; 220,000 compounds, 0.37% hits; AID 1236;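 active = inhibition above about 50%, limit read from the data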
Furin inhibitor – blocks human furin protease activity. purified furin, fluorogenic substrate cleavage. inhibition, % at 20 µM or 30 µM. AID 463115. 220,000 compounds, 0.061% hits; in the data active = inhibition above about 25%
Target sequence (P09958 108-714 limits assumed): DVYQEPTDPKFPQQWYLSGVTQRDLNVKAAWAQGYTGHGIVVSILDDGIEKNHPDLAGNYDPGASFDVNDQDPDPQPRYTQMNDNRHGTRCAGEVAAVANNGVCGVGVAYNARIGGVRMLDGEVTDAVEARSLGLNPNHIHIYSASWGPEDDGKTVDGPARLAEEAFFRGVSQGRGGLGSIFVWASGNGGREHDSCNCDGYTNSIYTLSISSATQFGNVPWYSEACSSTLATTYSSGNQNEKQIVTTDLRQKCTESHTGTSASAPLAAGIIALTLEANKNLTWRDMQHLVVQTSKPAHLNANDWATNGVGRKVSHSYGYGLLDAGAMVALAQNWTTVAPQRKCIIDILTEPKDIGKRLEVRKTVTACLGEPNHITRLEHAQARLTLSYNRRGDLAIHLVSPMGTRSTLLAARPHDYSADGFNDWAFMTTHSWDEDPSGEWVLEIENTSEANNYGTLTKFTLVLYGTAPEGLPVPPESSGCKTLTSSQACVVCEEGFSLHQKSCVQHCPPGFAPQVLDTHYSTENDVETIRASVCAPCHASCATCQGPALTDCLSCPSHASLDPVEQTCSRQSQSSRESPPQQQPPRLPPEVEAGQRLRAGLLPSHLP
Of the large screens only hits and unclear results are named; the others gave an inactive call. An excerpt weighted towards active compounds, which were near 1.4% of everything screened.

CNC(=O)CS(=O)(=O)CC(=O)Nc1cc(OC(C)C)c(Cl)cc1Cl	none (no result: KLK5 inh)
COc1ccc(N(CN2C(=O)C3CC=CCC3C2=O)C(=O)c2ccco2)cc1 (stereo unspecified)	none
Cc1[nH]c2ccccc2c1/C=N/NC(=S)NCc1ccccc1	m-calpain inh 64
CN(Cc1cc2ccccc2[nH]c1=O)S(=O)(=O)c1ccccc1	none
COc1ccc(OC)c(NC(=O)CC2C(=O)NCCN2C(=O)Nc2cccc(Cl)c2)c1 (stereo unspecified)	FXIIa inh 1536 45.3
CCOc1ccc(-n2cc(C(=O)c3cc(Cl)ccc3O)cc(C#N)c2=O)cc1	none
Cc1ccc(NC(=O)CSc2nn(-c3ccccc3)c(=S)s2)cc1S(=O)(=O)N(C)C	none
O=C1NN(c2ccccc2)C(=O)/C1=C\c1ccccc1OCC(=O)N1CCOCC1	none
COc1ccc(CCNC(=O)CSc2nnc(-c3ccc(F)cc3)o2)cc1OC	KLK5 inh 130
Cc1cc(=O)oc2cc(OCCCN3C(=O)c4ccccc4C3=O)ccc12	none
C=CCNCCOc1ccc(C)cc1[N+](=O)[O-]	none
CC(C)(C)c1ccc(-c2n[nH]c(=S)n2/N=C/c2ccncc2)cc1	none
CCC(C)NCCOc1ccc(C)cc1[N+](=O)[O-] (stereo unspecified)	Thrombin inh 40.7 (no result: KLK5 inh)
CCOC(=O)N1CCC(NC(=O)C(CC(C)C)NC(=O)C2CCCCC2)CC1 (stereo unspecified)	none
Cc1ccc(C)c(Cn2c(CO)nc3ccccc32)c1	KLK5 inh 40.8
COc1ccc2c(c1)C(c1ccc([N+](=O)[O-])cc1)=NNC(c1ccco1)=N2	KLK5 inh 42.1
CCOC(=O)CSc1nnc(NC(=O)c2cc([N+](=O)[O-])cc([N+](=O)[O-])c2)s1	Thrombin inh 92.2
CCC(=O)Nc1cccc(NC(=S)NC(=O)c2cccs2)c1	none
CSCCC(NS(=O)(=O)c1ccc(C)cc1)C(=O)NC1CCCCC1 (stereo unspecified)	none
CCc1ccc[n+](-c2[nH]c(=O)sc2/C=N/NC([S-])=Nc2ccccc2)c1	none
CN(C)c1ccc(NC(=O)c2cccc(N3C(=O)CCC3=O)c2)cc1	none
CC(=O)OC1COC(OC2C(O)C(C)OC(OC3C(OC4CCC5(C)C(CCC6(C)C5CC=C5C7CC(C)(C)CCC7(C(=O)O)CCC56C)C4(C)CO)OCC(O)C3O)C2O)C(O)C1OC(C)=O (stereo unspecified)	none
COc1ccc(NC(=O)c2ccccc2SC)cc1	m-calpain inh 90 (no result: Thrombin inh)
O=C(NNC(=O)c1ccccc1F)c1cccc(Cl)c1	none
CCOC(=O)c1[nH]c2ccccc2c1NC(=S)Nc1ccccc1	Thrombin inh 43
CCOc1cc(C(=O)NC(C)COC)cc(OCC)c1OCC (stereo unspecified)	none
Oc1ccc(-c2nccc(-c3ccc(Cl)cc3)n2)cc1	none
COC(=O)c1ccc(NC(=O)CSc2nc(C)cc(=O)[nH]2)cc1	none
O=C(c1cnc2nc3ccccc3n2c1)c1cc(F)ccc1O	none
CCc1ccc(NC2CC(=O)N(CCc3ccc(OC)c(OC)c3)C2=O)cc1 (stereo unspecified)	none
COCCN1CCN(c2cc(-c3ccccc3)nc3cc(-c4cccc(F)c4)nn23)CC1	none
Nc1nc(-c2ccc3ccccc3c2)cs1	none
NC(=O)c1ccc(-n2nnnc2Oc2ccccc2C(=O)N2CCOCC2)cc1	m-calpain inh 51
COc1ccc(-c2csc(NC(=O)c3ccccc3NS(=O)(=O)c3ccc(F)c(F)c3)n2)cc1	m-calpain inh 61
CCOc1ccc(NC(=O)c2ccc(CNc3c(N4CCCC4)c(=O)c3=O)cc2)cc1	Thrombin inh 41
CCN(CC)CCc1c(C)[nH]c(C(=O)OCc2ccccc2)c1C	m-calpain inh 58.0
O=C(Nc1nc(-c2ccccc2)cs1)c1ccc(S(=O)(=O)N2CCc3ccccc32)cc1	FXIa inh 1536 59
c1ccc2c(C3=NNC(=NC4CCCCC4)SC3)c[nH]c2c1	m-calpain inh 74.8
Cc1ccc(C(C)C)c(OCc2nnc3n2CCCCC3)c1	none
Cc1ccccc1NC(=O)C1c2cccc[n+]2CC(=O)N1c1c(C)cccc1C (stereo unspecified)	none
Cc1cc2ncn(S(=O)(=O)N3CCCCC3)c2cc1C	none
O=C1CC(=O)CC(c2ccccc2)C1	none
O=C(c1cccc(Cl)c1)N1CCN(Cc2ccccc2F)CC1	KLK5 inh 94
COc1ccccc1C1C(C(N)=O)=C(C)Nc2nc(-c3ccccc3Cl)nn21 (stereo unspecified)	none
Cc1ccc(C2C=C(c3ccccc3)Nc3nc(N4C(=O)CCC4=O)nn32)cc1 (stereo unspecified)	Thrombin inh 48.1
CCc1cccc(C)c1NC(=S)NCC1CCN(c2ccc(OC)cc2)C1 (stereo unspecified)	none
COc1ccccc1CNC(=O)c1csc2c1CCCC2	none
CCn1c(SCC(=O)Nc2cccnc2Cl)nnc1-c1ccccc1	KLK5 inh 62, FXIIa inh 1536 106
COc1cccc2c(=O)n(CC(=O)NC3CCCCC3)ccc12	none
O=C(CN(Cc1cccs1)C(=O)CCC(=O)Nc1nccs1)NCc1ccccc1	KLK5 inh 105, FXIIa inh 1536 107
CC(C)(C)NC(=O)NC(=O)COC(=O)Cn1cnc2ccccc2c1=O	none
Cc1ccc(C(=O)NC2CCCc3ccccc32)o1 (stereo unspecified)	Furin inhibitor 25
Cn1c(C(=O)NCCCN2CCc3ccccc3C2)cc2c(=O)n(C)c3ccccc3c21	none
CC(=O)c1ccc(N2CCN(C(=O)c3cc(-c4ccc5c(c4)OCO5)nc4ccccc34)CC2)cc1	KLK5 inh 81.5
O=C(COC(=O)c1cccnc1Cl)Nc1ccc2c(c1)OCCO2	none
Clc1ccc(-n2cc(COCc3ccccc3)nn2)cc1	KLK5 inh 46
CCOc1ccc(CNC(=O)c2ccc(Sc3ccc(Cl)cc3)c(NC(C)=O)c2)cc1	none
COc1cc(C(=O)ON=C2C=C(C)C(=O)C(C)=C2)cc(OC)c1OC	FXIIa inh 1536 90.1
Cc1nnc(Oc2ccccc2F)c2ccccc12	m-calpain inh 61.4
CCOC(=O)NC(=O)CSc1nc2ccc(OCC)cc2[nH]1	none
CC(C)Cn1c(-c2csc(C(C)C)c2)n[nH]c1=S	m-calpain inh 54.1
O=C(Nc1ccc(Cl)cc1)OCc1cn(-c2ccc(Cl)cc2)nn1	none
COc1cccc(CC2(CO)CCN(C(=O)NC3CCCCC3)CC2)c1	none (no result: KLK5 inh)
COC(C[C@H](O)C[C@@H](O)[C@@H](C)OCc1ccccc1)OC	none
CCCCOC(=O)C1=C(C)NC2=C(C(=O)CCC2)C1c1cc(OC)ccc1OC (stereo unspecified)	none
Cc1ccc(NC2=NCC(=O)N2C2CCCC2)c(C)c1	KLK5 inh 112
Cc1ccc2nc(Nc3nc(CSc4nnnn4-c4ccccc4)cc(=O)[nH]3)nc(C)c2c1	none
O=C(N/N=C1/CC2C=CCC12)c1ccc(Br)o1 (stereo unspecified)	none
CC(=O)c1c(N2CCC(C(N)=O)CC2)nc(=S)n(-c2ccccc2)c1C	KLK5 inh 45
CCn1nc(CC(=O)O)c2ccccc2c1=O	FXIa inh 1536 66
CCCCCCCC(=O)N1c2ccccc2NC(=O)C1CC(=O)Nc1ccc(C(=O)O)cc1 (stereo unspecified)	none

Source: PubChem
